# Assay results reported in ChEMBL document CHEMBL3576863, “Structural requirements for bisphosphonate binding on hydroxyapatite: NMR study of bisphosphonate partial esters” (ACS Med Chem Lett, 2015).
# The source made the active and inactive calls. No cut-off for these calls is given here.
# Columns and labels:
# Hydroxyapatite [1] = assay: Binding affinity to hydroxyapatite at 3.6 to 10.7 mM after 1 hr by NMR analysis relative to control
# Outline: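 Hydroxyapatite (HAP) used as a synthetic bone surrogate. BP solution mixed with HAP for 1 h. Bound fraction expressed as percent of BP bound to HAP, calculated from the concentration difference of the BP solution before and after HAP incubation. Statistics by t test.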
# Hydroxyapatite [2] = assay: Binding affinity to hydroxyapatite at 3.2 to 3.7 mM after 1 hr by NMR analysis relative to control
# Outline: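 Synthetic hydroxyapatite used as a bone model. Each bisphosphonate solution was mixed with HAP for 1 h. Percent HAP-bound was calculated from the solution concentration difference before and after incubation. Statistical comparison by t test.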
# [3] = Half life in human plasma at 0.015 mg/kg, iv; assay type: ADME, organism-based
# Homo sapiens = assay: Half life in human plasma at 1 mg/kg, iv; assay type: ADME, organism-based; conditions: in vivo
# [4] = Half life in human plasma at 2.5 to 4 mg/kg, iv; assay type: ADME, organism-based
Structure (SMILES),Activity (Hydroxyapatite [1]),further results
COP(=O)(O)C(O)(CCCN)P(=O)(O)O (stereo unspecified),31%,–
COP(=O)(O)C(C)(O)P(=O)(O)OC (stereo unspecified),3.8%,–
COP(=O)(OC)C(O)(CCCN)P(=O)(O)O (stereo unspecified),21.7%,–
CC(=O)NCCCC(OC(C)=O)(P(=O)(O)O)P(=O)(O)O,47.7%,–
COP(=O)(O)C(C)(O)P(=O)(OC)OC (stereo unspecified),inactive,–
CC(O)(P(=O)(O)O)P(=O)(O)Oc1ccccc1 (stereo unspecified),48%,–
COP(=O)(O)C(Cl)(Cl)P(=O)(O)O,inactive,–
CC(O)(P(=O)(O)O)P(=O)(O)O [ETIDRONIC ACID],–,Activity (Hydroxyapatite [2]): 70%; half-life [3]: 1 h
NCCCC(O)(P(=O)(O)O)P(=O)(O)O,–,Activity (Hydroxyapatite [2]): 70%
O=P(O)(O)CP(=O)(O)O,–,Activity (Hydroxyapatite [2]): 70%
NCCC(O)(P(=O)(O)O)P(=O)(O)O [PAMIDRONIC ACID],–,t1/2 (Homo sapiens): 1 h
COP(=O)(O)CP(=O)(O)O,18.6%,–
COP(=O)(OC)C(C)(O)P(=O)(O)O (stereo unspecified),12.6%,–
CC(C)OP(=O)(O)C(Cl)(Cl)P(=O)(O)O,inactive,–
COP(=O)(O)C(C)(O)P(=O)(O)O (stereo unspecified),55.6%,–
CC(C)OP(=O)(OC(C)C)C(C)(O)P(=O)(O)O (stereo unspecified),11.4%,–
COP(=O)(O)CP(=O)(O)OC,inactive,–
COP(=O)(O)CP(=O)(OC)OC,inactive,–
O=P(O)(O)C(Cl)(Cl)P(=O)(O)O [CLODRONIC ACID],–,Activity (Hydroxyapatite [2]): 41.9%; half-life [4]: 1 h
